KCNK9 block: blocks the human KCNK9 two-pore domain potassium channel | HEK293 KCNK9, FluxOR thallium flux fluorescence; hits give low values | 310,000 compounds, 1.2% hits | B-score at 10 µM;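 active = ratio B-score over 3 SD below the library mean, with starting fluorescence within 5 SD of its mean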;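 note: negative B-score means less thallium flux so channel inhibition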
KCNK3 block: human KCNK3 channel inhibition, primary screen | O14649 | CHO-KCNK3 thallium flux, FluxOR fluorescence; hits give low values | B-score at 10 µM | 340,000 compounds, 0.84% hits | AID 602410;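 active = B-score under library mean minus 4 SD, starting fluorescence ratio at most library mean plus 5 SD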;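 note: more negative B-score means stronger inhibition of thallium flux through KCNK3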
hERG rescue: shields human hERG channel from block by proarrhythmic agents; 310,000 compounds, 0.51% hits; CHO-hERG, FluxOR thallium flux, dofetilide IC70 present; AID 1511; activation (rescue from dofetilide block), less the hit threshold, % at 10 µM;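 active = activation above the mean of controls blocked by dofetilide plus 5 SD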;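 note: thallium influx through hERG after potassium depolarization seen as dye fluorescence rise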
KCNQ1 inh: human KCNQ1 channel inhibition | P51787 | B-score at 10 µM | AID 2642 | 310,000 compounds, 1.3% hits | CHO-K1 KCNQ1, FluxOR thallium flux fluorescence; hits give high values;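 active = compounds whose thallium flux B-score, printed positive for inhibition, exceeds three library SD while starting fluorescence stays within three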;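 note: channel opened by potassium depolarization with thallium stimulus after 20 min compound exposure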
Target sequence (P51787 whole entry, looked up): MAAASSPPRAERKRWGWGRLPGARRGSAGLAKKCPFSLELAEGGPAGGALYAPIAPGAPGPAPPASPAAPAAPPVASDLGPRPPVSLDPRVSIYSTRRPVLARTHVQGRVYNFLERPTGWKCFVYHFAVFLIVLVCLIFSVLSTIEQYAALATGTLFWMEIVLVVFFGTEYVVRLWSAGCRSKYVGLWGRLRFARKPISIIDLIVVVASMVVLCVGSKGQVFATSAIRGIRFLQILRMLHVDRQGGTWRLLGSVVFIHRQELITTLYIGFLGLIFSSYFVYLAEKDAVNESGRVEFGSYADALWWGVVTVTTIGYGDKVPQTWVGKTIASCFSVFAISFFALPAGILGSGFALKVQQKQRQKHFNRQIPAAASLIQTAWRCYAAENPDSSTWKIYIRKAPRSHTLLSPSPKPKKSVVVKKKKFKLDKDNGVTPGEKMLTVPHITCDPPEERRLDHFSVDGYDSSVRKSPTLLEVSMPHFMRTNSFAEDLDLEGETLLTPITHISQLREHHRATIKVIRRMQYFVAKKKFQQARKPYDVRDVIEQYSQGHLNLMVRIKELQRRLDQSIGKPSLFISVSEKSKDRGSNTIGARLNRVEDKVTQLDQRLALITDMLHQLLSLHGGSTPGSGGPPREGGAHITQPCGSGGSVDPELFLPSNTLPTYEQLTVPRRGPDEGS
KCNQ1 act: human KCNQ1 channel potentiation or activation; CHO-K1 KCNQ1, thallium flux FluxOR fluorescence; hits give high values; B-score at 10 µM; 310,000 compounds, 0.35% hits;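 active = fluorescence ratio B-score, a plate-corrected score, at least three library SD, with initial intensity B-score within 5 SD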
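assay system = CHO-K1 cells stably expressing KCNQ1 | medium = assay buffer, equal DMSO in all wells | timing = 37 °C overnight plating, 90-min dark dye load, 20-min compound pretreatment | measured by = kinetic FluxOR thallium fluorescence, 10-s 1-Hz baseline, 110-s post-stimulus read | measure = fluorescence change relative to baseline, converted to B score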
KCNK9 block conf: human KCNK9 inhibitor confirmation | inhibition, % at 10 µM | shares compounds with KCNK9 block | HEK293 KCNK9 cells, FluxOR thallium flux fluorescence | AID 492992 | 4,900 compounds, 43% hits;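 active = thallium signal inhibited by more than 5 SD of the compound-free buffer control wells, on both duplicate plates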;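 note: 0% = assay buffer control wells without compound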
Kir2-1 spec: selectivity of KCNK9 modulators against mouse Kir2.1; shares compounds with KCNK9 block; Kir2.1 cells, FluxOR thallium flux fluorescence; inhibition, % at 10 µM; 4,900 compounds, 4% hits; AID 492993;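 active = thallium signal drop more than 5 SD beyond the mean of the no-compound control wells, seen in both duplicate plates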;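 note: signal is fluorescence rise after thallium addition divided by baseline fluorescence; plate controls were assay buffer only for no effect and full block by chlorpromazine control for full effect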
KCNK9 uninduced: second check of KCNK9 modulator effects in non-induced HEK293 cells | shares compounds with KCNK9 block | FluxOR thallium flux | inhibition, % at 10 µM | 4,900 compounds, 40% hits;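 active = thallium signal drop beyond 5 SD of the untreated control mean, on both duplicate plates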;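 note: plate controls were buffer only IC0 wells for no effect and SID17386958 at its maximal inhibitory level for full effect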
* marks the source's active call; other numbers are inactive results. This is a sample that favours compounds with a hit; in the whole collection about 3.1% have one here.

What do the screens show for `CC(C)Cn1c(SC(C)C(=O)Nc2ccc3c(c2)OCCO3)nc2ccccc2c1=O` (centres undefined)?
KCNK9 block: -8.46*; KCNK3 block: inactive; hERG rescue: -3.0; KCNQ1 inh: inactive; KCNQ1 act: inactive; KCNK9 block conf: inactive; Kir2-1 spec: inactive; KCNK9 uninduced: inactive

What do the screens show for `CCCC1(c2ccccc2)NC(=O)N(CC(=O)NCc2ccc(OC)cc2)C1=O` (centres undefined)?
KCNK9 block: inactive; KCNK3 block: inactive; hERG rescue: -7.0; KCNQ1 inh: inactive; KCNQ1 act: inactive

Results for COc1ccc(NC(=O)CS(=O)(=O)c2cn(CC(=O)N3CCCC3)c3ccccc23)c(OC)c1 ?
KCNK9 block: inactive; KCNK3 block: inactive; hERG rescue: -4.9; KCNQ1 inh: inactive; KCNQ1 act: inactive

How did Cc1[nH]c2ccc(F)cc2c1CCN(Cc1cccnc1)C(=S)Nc1cccc(F)c1 do in these assays?
KCNK9 block: -9.13*; KCNK3 block: inactive; hERG rescue: -6.3; KCNQ1 inh: inactive; KCNQ1 act: inactive; KCNK9 block conf: 41.5%*; Kir2-1 spec: inactive; KCNK9 uninduced: 44.0%*

What do the screens show for `COc1ccc2c(c1)/C(=N/OC(=O)c1cccs1)CCC2`?
KCNK9 block: -12*; KCNK3 block: inactive; hERG rescue: -11.6; KCNQ1 inh: inactive; KCNQ1 act: inactive; KCNK9 block conf: inactive; Kir2-1 spec: inactive; KCNK9 uninduced: inactive

What do the screens show for `O=C(COC(=O)C1CCC(=O)N1)Nc1ccccc1Br` (centres undefined)?
KCNK9 block: inactive; KCNK3 block: inactive; hERG rescue: -13.9; KCNQ1 inh: inactive; KCNQ1 act: inactive

How did O=C(NN1C(=O)C2C(c3ccccc3)C=CC(c3ccccc3)C2C1=O)c1cccc(Br)c1 (centres undefined) do in these assays?
KCNK9 block: -11.7*; KCNK3 block: inactive; hERG rescue: 11.0*; KCNQ1 inh: inactive; KCNQ1 act: inactive; KCNK9 block conf: 62.5%*; Kir2-1 spec: inactive; KCNK9 uninduced: 37.0%*

How did Cc1ccc(CCNC(=O)CC(C)CC2=NS(=O)(=O)c3ccccc3N2)cc1 (centres undefined) do in these assays?
KCNK9 block: inactive; KCNK3 block: inactive; hERG rescue: -7.9; KCNQ1 inh: inactive; KCNQ1 act: inactive

How did N#Cc1cccc(NC(=O)c2ccccc2C(=O)O)c1 do in these assays?
KCNK9 block: inactive; KCNK3 block: inactive; hERG rescue: -6.6; KCNQ1 inh: inactive; KCNQ1 act: inactive

Results for Cc1nc(N2CCCCC2C)c2c(C)c(C(=O)Nc3ccccc3C(F)(F)F)sc2n1 (centres undefined) ?
KCNK9 block: -14.2*; KCNK3 block: inactive; hERG rescue: -13.2; KCNQ1 inh: 9*; KCNQ1 act: inactive; KCNK9 block conf: 55.0%*; Kir2-1 spec: inactive; KCNK9 uninduced: 42.5%*

What do the screens show for `Cc1cccc(CC(=O)N2CCCC2)c1`?
KCNK9 block: inactive; KCNK3 block: inactive; hERG rescue: -2.3; KCNQ1 inh: inactive; KCNQ1 act: inactive

How did Cc1[nH]c2ccccc2c1/C=N/NC(=O)c1cc(-c2cccs2)[nH]n1 do in these assays?
KCNK9 block: -10.1*; KCNK3 block: inactive; hERG rescue: -10.0; KCNQ1 inh: inactive; KCNQ1 act: inactive; KCNK9 block conf: inactive; Kir2-1 spec: inactive; KCNK9 uninduced: inactive

What do the screens show for `CCCOc1ccc(-c2c(=O)n(O)c3ccccc3[n+]2[O-])cc1`?
KCNK9 block: -8.88*; KCNK3 block: inactive; hERG rescue: 28.3*; KCNQ1 inh: inactive; KCNQ1 act: inactive; KCNK9 block conf: inactive; Kir2-1 spec: inactive; KCNK9 uninduced: inactive

What do the screens show for `CCCCCOc1ccc(/C(C)=N/NC2=NCCN2)cc1`?
KCNK9 block: inactive; KCNK3 block: inactive; hERG rescue: -21.1; KCNQ1 inh: inactive; KCNQ1 act: inactive

Results for CCCCCCCCCCCC(=O)NC(Cc1ccc(OC)c([N+](=O)[O-])c1)C(=O)O (centres undefined) ?
KCNK9 block: inactive; KCNK3 block: inactive; hERG rescue: -12.8; KCNQ1 inh: inactive; KCNQ1 act: inactive; KCNK9 block conf: inactive; Kir2-1 spec: inactive; KCNK9 uninduced: inactive

Results for O=c1c(-c2ccc(Cl)cc2)c[nH]n1-c1ccccc1 ?
KCNK9 block: inactive; KCNK3 block: inactive; hERG rescue: -2.5; KCNQ1 inh: inactive; KCNQ1 act: inactive

How did CCOC(=O)c1c(C)[nH]c(C(=O)COC(=O)C2(C)CC2(Cl)Cl)c1C (centres undefined) do in these assays?
KCNK9 block: -17.4*; KCNK3 block: inactive; hERG rescue: -6.9; KCNQ1 inh: inactive; KCNQ1 act: inactive; KCNK9 block conf: inactive; Kir2-1 spec: inactive; KCNK9 uninduced: inactive

How did OCCC1CN(C/C=C/c2ccco2)CCN1Cc1ccccc1 (centres undefined) do in these assays?
KCNK9 block: inactive; KCNK3 block: inactive; hERG rescue: 2.4; KCNQ1 inh: inactive; KCNQ1 act: inactive

Results for CN(C)S(=O)(=O)c1cccc(-c2nnc(SCCNCCO)n2-c2ccc(F)cc2)c1 ?
KCNK9 block: inactive; KCNK3 block: inactive; hERG rescue: -18.1; KCNQ1 inh: inactive; KCNQ1 act: inactive

What do the screens show for `CCOC(=O)C1CCN(Cc2cn(C)nc2-c2ccc(Oc3ccccc3)cc2)CC1`?
KCNK9 block: inactive; KCNK3 block: inactive; hERG rescue: -14.8; KCNQ1 inh: inactive; KCNQ1 act: inactive; KCNK9 block conf: inactive; Kir2-1 spec: inactive; KCNK9 uninduced: inactive

What do the screens show for `Cc1cc(=O)[nH]c(SCc2ccc(Cl)cc2Cl)n1`?
KCNK9 block: inactive; KCNK3 block: inactive; hERG rescue: -8.6; KCNQ1 inh: inactive; KCNQ1 act: inactive

What do the screens show for `Cn1nc([N+](=O)[O-])c(C(C#N)c2ccccn2)c(Cl)c1=O` (centres undefined)?
KCNK9 block: inactive; KCNK3 block: inactive; hERG rescue: -8.3; KCNQ1 inh: inactive; KCNQ1 act: inactive

Results for Cc1ccc(C)c(S(=O)(=O)NCc2ccncc2)c1 ?
KCNK9 block: inactive; KCNK3 block: inactive; hERG rescue: -8.9; KCNQ1 inh: inactive; KCNQ1 act: inactive

From PubChem BioAssay
